Tests used:
Type in all cases: functional
MDA-MB-231 = assay: Antitumor activity against human MDA-MB-231 cells after 48 hrs by sulforhodamine B assay; settings: MDA-MB-231, 48 h
Procedure, shortened: (§1)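 Cells were grown in RPMI-1640 with 5% FBS and 2 mM L-glutamine, plated at 5000–40,000 cells/well, and preincubated for 24 h. A time-zero plate was TCA-fixed. Compounds were added from DMSO stock at five concentrations for 48 h at 37 °C. Cells were fixed with TCA (adherent 10%, suspension 16%) and stained with SRB, and A515 was read. GI50 and TGI were calculated from Tz, control and test absorbances.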

HL-60(TB) = assay: Antitumor activity against human HL-60(TB) cells after 48 hrs by sulforhodamine B assay; settings: HL-60, 48 h
Procedure, shortened: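 NCI panel screen. Cells were grown in RPMI-1640 with 5% FBS and 2 mM L-glutamine, seeded at 5000–40,000 cells/well depending on doubling time, and preincubated 24 h at 37 °C in 5% CO2. Compound was diluted from a DMSO concentrate to five levels and given for 48 h. Settled cells were fixed with TCA (final 16%), stained with 0.4% SRB, and read at 515 nm. GI50 was taken from [(Ti−Tz)/(C−Tz)]×100 = 50.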

SW-620 = assay: Antitumor activity against human SW620 cells after 48 hrs by sulforhodamine B assay; settings: SW-620, 48 h
Procedure, shortened: (§2)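 Cells grown in RPMI-1640 with 5% FBS and 2 mM glutamine, plated and preincubated 24 h; time-zero plates TCA-fixed. Five-level serial dilutions added, 48 h at 37 °C. TCA fixation, SRB staining, absorbance 515 nm. GI50 derived from [(Ti−Tz)/(C−Tz)]×100 = 50; TGI is concentration giving 100% growth inhibition.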

HCT-116 = assay: Antitumor activity against human HCT116 cells after 48 hrs by sulforhodamine B assay; settings: HCT-116, 48 h; procedure, shortened: as §1
OVCAR-4 = assay: Antitumor activity against human OVCAR4 cells after 48 hrs by sulforhodamine B assay; settings: OVCAR-4, 48 h
Procedure, shortened: (§3)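 Cells were cultured in RPMI-1640 (5% FBS, 2 mM L-glutamine), pre-incubated for 24 h with time-zero plates TCA-fixed, then exposed for 48 h to five serial dilutions. The SRB read-out at 515 nm used time-zero, control and test absorbances. GI50 solves [(Ti−Tz)/(C−Tz)]×100 = 50 (net protein increase). TGI is the concentration giving 100% growth inhibition.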

SN12C = assay: Antitumor activity against human SN12C cells after 48 hrs by sulforhodamine B assay; procedure, shortened: as §3
786-0 = assay: Antitumor activity against human 786-0 cells after 48 hrs by sulforhodamine B assay; settings: 786-0, 48 h; procedure, shortened: as §1
DU-145 = assay: Antitumor activity against human DU145 cells after 48 hrs by sulforhodamine B assay; settings: DU-145, 48 h; procedure, shortened: as §1
COLO 205 = assay: Antitumor activity against human COLO205 cells after 48 hrs by sulforhodamine B assay; settings: COLO 205, 48 h; procedure, shortened: as §1
UACC-257 = assay: Antitumor activity against human UACC257 cells after 48 hrs by sulforhodamine B assay; settings: UACC-257, 48 h; procedure, shortened: as §2
HOP-62 = assay: Antitumor activity against human HOP62 cells after 48 hrs by sulforhodamine B assay; settings: HOP-62, 48 h; procedure, shortened: as §1
EKVX = assay: Antitumor activity against human EKVX cells after 48 hrs by sulforhodamine B assay; procedure, shortened: as §1
PC-3 = assay: Antitumor activity against human PC3 cells after 48 hrs by sulforhodamine B assay; settings: PC-3, 48 h; procedure, shortened: as §3
SK-OV-3 = assay: Antitumor activity against human SKOV3 cells after 48 hrs by sulforhodamine B assay; settings: SK-OV-3, 48 h; procedure, shortened: as §3
MCF7 = assay: Antitumor activity against human MCF7 cells after 48 hrs by sulforhodamine B assay; settings: MCF7, 48 h; procedure, shortened: as §1
NCI-H460 = assay: Antitumor activity against human NCI-H460 cells after 48 hrs by sulforhodamine B assay; settings: NCI-H460, 48 h; procedure, shortened: as §3
CCRF-CEM = assay: Antitumor activity against human CCRF-CEM cells after 48 hrs by sulforhodamine B assay; procedure, shortened: as §1
NCI-H226 = assay: Antitumor activity against human NCI-H226 cells after 48 hrs by sulforhodamine B assay; settings: NCI-H226, 48 h; procedure, shortened: as §3
BT-549 = assay: Antitumor activity against human BT549 cells after 48 hrs by sulforhodamine B assay; settings: BT-549, 48 h; procedure, shortened: as §1
A498 = assay: Antitumor activity against human A498 cells after 48 hrs by sulforhodamine B assay; settings: A498, 48 h; procedure, shortened: as §1
CAKI-1 = assay: Antitumor activity against human Caki1 cells after 48 hrs by sulforhodamine B assay; settings: CAKI-1, 48 h; procedure, shortened: as §1
KM12 = assay: Antitumor activity against human KM12 cells after 48 hrs by sulforhodamine B assay; settings: KM12, 48 h; procedure, shortened: as §1
SF-268 = assay: Antitumor activity against human SF268 cells after 48 hrs by sulforhodamine B assay; settings: SF-268, 48 h; procedure, shortened: as §3
[1] = Antitumor activity against human […] cells after 48 hrs by sulforhodamine B assay; settings: RPMI-8226, 48 h; procedure, shortened: as §3
[2] = Antitumor activity against human […] cells at 10 uM after 48 hrs by sulforhodamine B assay relative to control; settings: values are per cent of control
Procedure, shortened: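 NCI panel lines were grown in RPMI-1640 with 5% FBS and 2 mM L-glutamine and seeded at 5000–40,000 cells/well according to doubling time. After 24 h at 37 °C, 5% CO2, one dose from a DMSO stock was added for 48 h. Cells were TCA-fixed (10% final adherent, 16% suspension), SRB-stained and read at 515 nm. Percent growth is relative to untreated control.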

ACHN = assay: Antitumor activity against human ACHN cells after 48 hrs by sulforhodamine B assay; procedure, shortened: as §1
K562 = assay: Antitumor activity against human K562 cells after 48 hrs by sulforhodamine B assay; settings: K562, 48 h; procedure, shortened: as §1
NCI/ADR-RES = assay: Antitumor activity against human NCI/ADR-RES cells after 48 hrs by sulforhodamine B assay; procedure, shortened: as §3
HT-29 = assay: Antitumor activity against human HT-29 cells after 48 hrs by sulforhodamine B assay; settings: HT-29, 48 h; procedure, shortened: as §1

COc1ccc(NC(=O)Nc2ccccc2OCCCOc2ccccc2NC(=O)Nc2ccc(OC)cc2)cc1
GI50 (MDA-MB-231): 8.8 µM
TGI (MDA-MB-231): > 100 µM
GI50 (HL-60(TB)): 26.7 µM
TGI (HL-60(TB)): 68 µM
GI50 (SW-620): > 100 µM
TGI (SW-620): > 100 µM
GI50 (HCT-116): 5.3 µM
TGI (HCT-116): > 100 µM
GI50 (OVCAR-4): > 100 µM
TGI (OVCAR-4): > 100 µM
GI50 (SN12C): > 100 µM
TGI (SN12C): > 100 µM
TGI (786-0): > 100 µM
GI50 (DU-145): > 100 µM
TGI (DU-145): > 100 µM
GI50 (COLO 205): 14.3 µM
TGI (COLO 205): > 100 µM
GI50 (UACC-257): > 100 µM
TGI (UACC-257): > 100 µM
GI50 (HOP-62): 3.3 µM
TGI (HOP-62): 9.4 µM
GI50 (EKVX): 10.5 µM
TGI (EKVX): > 100 µM
GI50 (PC-3): > 100 µM
TGI (PC-3): > 100 µM
GI50 (SK-OV-3): 5 µM
TGI (SK-OV-3): > 100 µM
GI50 (MCF7): > 100 µM
TGI (MCF7): > 100 µM
GI50 (NCI-H460): > 100 µM
TGI (NCI-H460): > 100 µM
GI50 (CCRF-CEM): 14.4 µM
TGI (CCRF-CEM): 78.9 µM
GI50 (NCI-H226): > 100 µM
TGI (NCI-H226): > 100 µM
GI50 (BT-549): 1.5 µM
TGI (BT-549): 29.2 µM
GI50 (A498): 16 µM
TGI (A498): 72.9 µM
GI50 (CAKI-1): > 100 µM
TGI (CAKI-1): > 100 µM
GI50 (KM12): > 100 µM
TGI (KM12): > 100 µM
GI50 (SF-268): 7.3 µM
TGI (SF-268): > 100 µM
GI50 [1]: 58.3 µM
TGI [1]: > 100 µM
growth, % of control at 10 µM [2]: 77%
GI50 (ACHN): > 100 µM
TGI (ACHN): > 100 µM
GI50 (K562): 31.7 µM
TGI (K562): > 100 µM
GI50 (NCI/ADR-RES): > 100 µM
TGI (NCI/ADR-RES): > 100 µM
GI50 (HT-29): > 100 µM
TGI (HT-29): > 100 µM

— ChEMBL document CHEMBL1287652, “QSAR modeling, synthesis and bioassay of diverse leukemia RPMI-8226 cell line active agents” (2010)
